Source: PubChem (several laboratories)
ABHD5-PLIN5 inh: ABHD5-PLIN5 interaction inhibitors, primary screen, cell lysate, split luciferase complementation, luminescence. AID 602281, 2012. Split G. princeps luciferase complementation, 4 h. inhibition, % at 4 µM. Perilipin-5 (Homo sapiens) + 1-acylglycerol-3-phosphate O-acyltransferase ABHD5 (Homo …. 360,000 compounds, 0.78% hits;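 active = inhibition above the mean inhibition across every tested compound plus 3 SD, cut at about 22% in these data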;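 also: 0% = DMSO only wells and the 100% control is not disclosed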
Target sequence (Q00G26 whole entry, looked up): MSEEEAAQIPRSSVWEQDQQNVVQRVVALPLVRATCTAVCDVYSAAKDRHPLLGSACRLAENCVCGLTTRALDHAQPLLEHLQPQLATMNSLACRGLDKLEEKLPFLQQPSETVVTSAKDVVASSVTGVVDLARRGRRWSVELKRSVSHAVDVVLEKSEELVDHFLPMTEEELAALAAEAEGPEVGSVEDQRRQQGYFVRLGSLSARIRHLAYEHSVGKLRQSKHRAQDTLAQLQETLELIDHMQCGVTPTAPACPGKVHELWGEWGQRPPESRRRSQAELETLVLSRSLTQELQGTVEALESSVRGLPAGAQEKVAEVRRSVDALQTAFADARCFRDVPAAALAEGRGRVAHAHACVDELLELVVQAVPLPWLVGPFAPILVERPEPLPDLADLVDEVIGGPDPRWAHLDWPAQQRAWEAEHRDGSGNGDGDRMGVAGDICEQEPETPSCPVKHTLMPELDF
Target sequence (Q8WTS1 whole entry, looked up): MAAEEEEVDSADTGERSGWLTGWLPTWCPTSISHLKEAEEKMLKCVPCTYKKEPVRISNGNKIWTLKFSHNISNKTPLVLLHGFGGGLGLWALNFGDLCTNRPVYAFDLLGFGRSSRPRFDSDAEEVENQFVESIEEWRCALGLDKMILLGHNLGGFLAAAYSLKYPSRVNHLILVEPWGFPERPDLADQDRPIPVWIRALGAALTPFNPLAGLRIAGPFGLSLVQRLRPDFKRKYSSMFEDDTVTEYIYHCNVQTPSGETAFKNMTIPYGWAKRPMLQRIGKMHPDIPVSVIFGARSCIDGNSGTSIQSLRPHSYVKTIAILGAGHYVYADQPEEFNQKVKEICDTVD
Beta2AR agonist: beta2AR agonists driving receptor internalization, primary screen, cell-based, FAP fluorogen, flow cytometry | response, % (concentration not given with the values) | Am2.2-beta2AR cells | 340,000 compounds, 0.43% hits;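 active = response above a set limit, near 3 SD of response in nonfluorescent compounds, cut at about 42% in these data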
GRK2 aptamer HTS: compounds blocking aptamer binding on GRK2 – biochemical, human GRK2, bead flow cytometry, HTS, primary screen | FAM-aptamer displacement from GRK2 | inhibition of aptamer binding, % at 10 µM | 330,000 compounds, 0.59% hits | AID 488847, 2010;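 active = inhibition of aptamer binding above 40%, roughly 3 SD of noise, on plates passing a quality check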;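 also: median bead fluorescence of bound FAM aptamer so fluorescent compounds give negative values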
NadD inh: inhibitors of S. aureus NadD, primary screen, biochemical, colorimetric, uHTS. inhibition, % at 20 µM. 360,000 compounds, 0.78% hits. AID 602399, 2012. purified NadD enzyme, colorimetric absorbance read-out. Nicotinate-nucleotide adenylyltransferase NadD (Staphylococcus aureus N315); in the data active = inhibition above about 26%
SENP1 inh: human SENP1 catalytic domain inhibitors, primary screen, biochemical, FRET, uHTS; Sentrin-specific protease 1 (Homo sapiens), Q9P0U3; recombinant SENP1 catalytic domain, CyPet-SUMO1-YPet FRET cleavage; inhibition, % at 10 µM; 360,000 compounds, 0.21% hits;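 active = inhibition at least 30% at 10 µM, raw YFP signal under a set limit, fluorescence ratio 0.5 to 1.5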;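 also: 0% = enzyme with DMSO and 100% = no enzyme wells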
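Material – human SENP1 catalytic domain · Input – SENP1 enzyme, 20 pM final · Compound dosing – single concentration of 10 µM compound, 0.5% DMSO final · Timing – enzyme reaction for 50 min at room temperature, dark · Measured by – FRET fluorescence in CFP and YFP emission channels · Control set – no-enzyme wells low, DMSO-plus-enzyme wells high control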
Beta2AR ag CP1: beta2AR agonists via receptor internalization, confirmation, cell-based, FAP fluorogen, flow cytometry, single point, cherry pick 1; shares compounds with Beta2AR agonist; Am2.2-beta2AR cells, FAP surface receptor; stronger effect = lower value; percent response (surface receptor), % at 10 µM; 1,100 compounds, 25% hits;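 active = surface receptor percent response at or below 58%, roughly 3 SD from nonfluorescent compounds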
B2AR FAP counter: flagged in Am2.2 fluorescence counterscreen for beta-2AR agonists | Am2.2 cells, FAP fluorogen flow cytometry; stronger effect = lower value | calls only at 10 µM | AID 588765 | shares compounds with Beta2AR agonist | 1,100 tested, under 10 active;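 active = percent response below a set limit in fluorescence channel 1 and below 50% in channel 8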
* hit, by the source's call; i = inactive; · = no result given; + = active, no number. A selection: hits, their analogues and other compounds. The true share with any hit is near 2.5%.

SMILES | ABHD5-PLIN5 inh | Beta2AR agonist | GRK2 aptamer HTS | NadD inh | SENP1 inh | Beta2AR ag CP1 | B2AR FAP counter
CCCc1nc2oc3c(NCCN(C)C)ncnc3c2c2c1CCCC2 | 5 | 14 | 0 | -8 | -7 | 130 | i
Oc1ccccc1/C=N/Nc1nc2ccccc2o1 | -12 | 9 | 2 | 2 | -14 | 122 | i
Cc1ccc(O)c(NC(=O)c2ccc3c(c2)C(=O)N(Cc2ccco2)C3=O)c1 | 10 | 4 | 3 | -12 | 3 | · | ·
CC1(C)Cc2c(cnn2-c2ccccc2)C(NC(=O)CCc2ccc(=O)[nH]n2)C1 (centres undefined) | 7 | 0 | 0 | -3 | -2 | · | ·
CC1(c2ccccc2)CC(C)(C)N2C(=O)C3(C(C#N)=C(N)Oc4cc(O)ccc43)c3cccc1c32 (centres undefined) | -12 | 10 | 2 | 5 | -6 | · | ·
Cc1cc(N2CCN(C)CC2)ccc1NC(=O)c1c2c(nc3ccccc13)CCN(Cc1ccccc1)C2 | 8 | 51* | 0 | -5 | -1 | 11* | +
CCN(C(=O)COc1ccc(F)cc1Br)c1c(N)n(Cc2ccccc2)c(=O)[nH]c1=O | -3 | -8 | 0 | -2 | 2 | · | ·
COc1cccc(OCc2nnc(-c3cccs3)o2)c1 | -7 | 50* | 0 | -1 | 0 | 58* | i
COc1ccc(CCn2c(C)cc(C(=O)COC(=O)c3cnccn3)c2C)cc1 | 4 | 3 | 3 | -1 | -2 | · | ·
CNC(=S)N=Nc1c(O)[nH]c2ccc(C(C)C)cc12 | 3 | -11 | 0 | -2 | 2 | · | ·
CCOC(=O)N1CCN(CC(O)COc2ccccc2[N+](=O)[O-])CC1 (centres undefined) | 5 | -1 | 1 | -4 | 1 | · | ·
Cc1ccc(NC(=O)C(c2ccc(Cl)cc2)N2CCOCC2)cc1 (centres undefined) | -4 | 48* | 0 | -3 | 3 | 46* | i
NC(=O)CC(NC(=O)c1ccccc1)c1ccc(N2CCN(c3ccccn3)CC2)c([N+](=O)[O-])c1 (centres undefined) | -4 | 2 | 2 | -6 | -2 | 109 | i
NC(=O)c1cc(S(=O)(=O)Nc2ccc(OC(F)(F)F)cc2)cs1 | 2 | -6 | 0 | 1 | 0 | · | ·
Cc1cccc(-c2nnc(SCc3nc4ccccc4[nH]3)n2Cc2ccco2)c1 | 7 | -4 | 0 | 4 | -12 | 116 | i
CC(C)(C)c1cc(C(c2cccnc2)N2CCN(CCO)CC2)cc(C(C)(C)C)c1O (centres undefined) | 21 | 62* | 0 | -6 | 1 | 57* | i
O=C(CCS(=O)(=O)c1ccccc1)N(CCCN1CCOCC1)c1nc2c(F)cccc2s1 | -1 | 111* | 0 | -8 | 2 | 82 | i
CN(c1ccccc1)S(=O)(=O)c1cccc(C(=O)Nc2cccc(C(=O)NC3CC3)c2)c1 | 0 | 51* | · | -7 | 0 | 13* | i
CC1CCC(NC(=O)c2ccc(NC(=O)CC3SC(N4CCCC4)=NC3=O)cc2)CC1 (centres undefined) | -7 | 2 | 0 | 3 | -1 | · | ·
CC(=O)OCC(=O)N1N=C(c2ccc3ccccc3c2)CC1c1ccccc1 (centres undefined) | 1 | -64 | 2 | -3 | 0 | · | ·
Cc1cc(C)nc(NS(=O)(=O)c2ccc(NC(=O)c3cc(-c4ccccc4)nc4ccccc34)cc2)n1 | 8 | 9 | 6 | 26 | -2 | · | ·
Cc1ccc(S(=O)(=O)c2nnn3c2nc(N2CCCCC2)c2ccccc23)cc1 | -1 | -23 | 2 | 3 | 2 | · | ·
O=C(c1cccc(Cl)c1)N1CCC(C(=O)N2CCN(Cc3ccccc3)CC2)CC1 | -2 | 79* | 0 | 6 | -14 | 25* | i
Cc1onc(-c2ccccc2)c1-c1nnc(CN2CCN(S(=O)(=O)c3ccccc3F)CC2)o1 | -3 | 4 | 0 | 2 | 2 | · | ·
CNc1c(NS(=O)(=O)c2ccc(Br)cc2)c(=O)oc2ccccc12 | 1 | 0 | 0 | 2 | 2 | · | ·
SMILES | ABHD5-PLIN5 inh | Beta2AR agonist | GRK2 aptamer HTS | NadD inh | SENP1 inh | Beta2AR ag CP1 | B2AR FAP counter
CC1CCCN(C(=O)COC(=O)c2ccc[nH]c2=O)C1 (centres undefined) | 3 | 51* | 1 | 1 | 0 | 98 | i
CCCc1cc(Nc2cccc(OCC)c2)n2ncnc2n1 | 6 | 49* | 0 | -8 | -1 | 136 | i
COc1ccc(C(CCNCc2ccc(OC(C)C)cc2)c2ccccc2OC)cc1 (centres undefined) | 0 | 23 | 0 | 5 | 0 | 54* | i
CC(NCc1ccc(OCc2ccc(Cl)cc2)cc1)C(O)c1ccccc1 (centres undefined) | 18 | 79* | 0 | 0 | 1 | 87 | i
O=C(Nc1ccc(-c2nc3ncccc3o2)cc1)c1ccc([N+](=O)[O-])o1 | -2 | 53* | 0 | 8 | 0 | 28* | i
CC(=O)Nc1ccc(Nc2cc(C(C)C)nc3c(-c4ccccc4)c(C)nn23)cc1 | -10 | 52* | 1 | -12 | -2 | 67 | i
CN(CCCN1CCOCC1)C(=O)c1cc(COc2cccc(C(F)(F)F)c2)on1 | 0 | 52* | 0 | 2 | 0 | 84 | i
CCOc1cc(CNCCc2ccc(S(N)(=O)=O)cc2)ccc1OCc1ccccc1 | 9 | 13 | 0 | -2 | 3 | 110 | i
Cc1cc(S(=O)(=O)N2CCOCC2)ccc1OCC(=O)Nc1ccc(F)cc1F | 1 | 1 | 2 | -8 | 2 | 105 | i
O=C(COC(=O)Cc1ccc(Cl)cc1)NCc1ccc(F)cc1 | -4 | 13 | 0 | -4 | 3 | · | ·
Cc1ccc(OCc2cc(C(=O)NCc3cnn(-c4cccc(F)c4)c3)no2)cn1 | 1 | 97* | 0 | -2 | -5 | 16* | i
O=C(Nc1cc(C(F)(F)F)ccc1N1CCOCC1)c1cccc(S(=O)(=O)N2CCOCC2)c1 | 2 | · | · | -2 | 2 | · | ·
Cc1nnc(NC(=O)CCN2C(=O)/C(=C\c3ccccc3)SC2=S)s1 | -1 | -8 | 0 | -2 | 5 | · | ·
Cn1c(SCC(=O)NCC2CCCO2)ncc(C(=O)Nc2ccc(F)cc2)c1=O (centres undefined) | 10 | 46* | 0 | 12 | 3 | 98 | i
